Hits are enriched below; roughly 3.3% of the tested compounds scored in any of these assays.
CendR NRP1 mod – NRP-1/CendR interaction modulation. O14786. FAM-RPARPAR peptide binding to NRP-1, fluorescence polarization. inhibition, % at 25 µM. actives 0.85% (n = 360,000);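 active means inhibition or corrected inhibition above about 18%, plus a signal ratio from 0.5 to 1.5, limit read from the data, passing the limit was not always enough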
PfM18AAP inh – PfM18AAP enzyme inhibition | recombinant PfM18AAP, H-Glu-NHMec fluorogenic cleavage | inhibition, % at 7.35 µM | actives 1.2% (n = 290,000);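 active means inhibition above the campaign mean inhibition over all tested compounds plus 3 SD, cut at about 28% in these data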
Arrestin-AP2 inh – inhibitors of human beta-arrestin and AP2 interaction. FITC-arrestin peptide / GST-AP2 beads, flow cytometry; AP2 beta2 appendage carries R879A mutation. inhibition, % at 10 µM. actives 0.31% (n = 340,000). AID 504490;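 active means inhibition above a set limit, near 3 SD of compounds lacking own fluorescence, cut at about 54% in these data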
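System: GST-AP2 R879A glutathione beads | Also added: FITC-arrestin peptide, 50 nM | Times: 12 min plus 1 h, RT | Signal: Bead flow cytometry, FITC channel | Buffer or medium: PBS with 0.05% Tween 20 and 0.1% BSA | Read-out basis: Percent drop in bead-associated FITC signal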
Hep lipid drop – modulators of hepatic lipid droplet formation; AML12 mouse hepatocytes, oleate lipid droplets, BODIPY imaging; inhibition, % at 6.5 µM; actives 0.4% (n = 240,000); AID 1656;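 active means lipid droplet intensity inhibited by at least 50%, with more than 500 cells counted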
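Assay system: AML12 mouse liver cells | Compound: 6.5 µM single-point dosing | Schedule: Overnight exposure | Technique: Fluorescence imaging, 20x objective, two fields per well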
HGIII-sPLA2 inh – Blocks human group III sPLA2 activity; inhibition, % at 12.2 µM; AID 743126; QFRET BODIPY PC-A2 liposome hydrolysis, fluorescence; actives 0.56% (n = 370,000);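 active means inhibition above mean plus 3 SD of compounds lying within the high and low control bounds, cut at about 19% in these data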
Target sequence (Q9NZ20 whole entry, looked up): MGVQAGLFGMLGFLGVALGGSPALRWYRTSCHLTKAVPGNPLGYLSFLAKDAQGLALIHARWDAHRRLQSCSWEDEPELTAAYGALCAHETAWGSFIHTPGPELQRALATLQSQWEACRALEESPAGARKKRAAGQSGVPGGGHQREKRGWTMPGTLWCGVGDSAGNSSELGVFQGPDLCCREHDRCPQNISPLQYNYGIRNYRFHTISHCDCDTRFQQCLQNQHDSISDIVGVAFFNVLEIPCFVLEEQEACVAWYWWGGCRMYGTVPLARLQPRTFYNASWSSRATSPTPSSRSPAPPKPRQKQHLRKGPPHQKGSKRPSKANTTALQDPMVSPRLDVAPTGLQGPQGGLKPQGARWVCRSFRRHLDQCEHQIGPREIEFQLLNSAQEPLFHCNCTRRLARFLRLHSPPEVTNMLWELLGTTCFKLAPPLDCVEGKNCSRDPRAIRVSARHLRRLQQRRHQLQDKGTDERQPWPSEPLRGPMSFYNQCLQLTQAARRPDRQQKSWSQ
m5-HT2A agonist – activates the mouse 5-HT2A serotonin receptor | CHO-K1 mHTR2A beta-arrestin complementation, luminescence; percent of 30 µM serotonin response | actives 0.66% (n = 360,000) | P35363 | activation, % at 7.6 µM;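 active means activation above a run cutoff, the mean activation of all tested compounds plus 3 SD, cut at about 14% in these data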
Hits are given with their value; ! = a repeat was not active.

`C#CCNC(=O)C[C@@H]1C(=O)N2CCCC3=C2[C@@]1(C(=O)OC)CCCC3` gave HGIII-sPLA2 inh inactive.
For Cc1ccc(SCC(=O)OCC(=O)N(CCC#N)c2ccccc2)cc1 the results were CendR NRP1 mod 31, Arrestin-AP2 inh inactive, HGIII-sPLA2 inh inactive and m5-HT2A agonist inactive.
Screening CCOC(=O)c1nn(-c2ccccc2)c(C#N)c1N returned CendR NRP1 mod 39.2, PfM18AAP inh inactive, Arrestin-AP2 inh inactive, Hep lipid drop inactive, HGIII-sPLA2 inh inactive and m5-HT2A agonist inactive.
For CCOC(=O)C1(C)CCCN(C(=O)c2ccc3c(c2)OCO3)C1 (stereo not drawn) the results were CendR NRP1 mod inactive, HGIII-sPLA2 inh inactive and m5-HT2A agonist inactive.
Screening CCOc1cccc(N)c1 returned CendR NRP1 mod inactive, Arrestin-AP2 inh inactive and m5-HT2A agonist inactive.
`Cc1ccc(NC(=O)c2cc(N3C(=O)C4CCCCC4C3=O)ccc2N2CCOCC2)cc1` (stereo not drawn) gave CendR NRP1 mod 25.0, PfM18AAP inh inactive, Arrestin-AP2 inh inactive, Hep lipid drop inactive, HGIII-sPLA2 inh inactive and m5-HT2A agonist inactive.
COc1cc(/C=N/n2c(COc3ccccc3)n[nH]c2=S)cc(Br)c1O was read as CendR NRP1 mod inactive, PfM18AAP inh 31, Arrestin-AP2 inh inactive, Hep lipid drop inactive, HGIII-sPLA2 inh inactive and m5-HT2A agonist inactive.
For CN(C)c1ccc(C#Cc2ccc3cc(CCO)oc(=O)c3c2)cc1 the results were CendR NRP1 mod inactive, Arrestin-AP2 inh inactive and m5-HT2A agonist inactive.
Cc1ccc(C(=O)Nc2ccc(N3CCOCC3)nc2N2CCOCC2)cc1 was read as CendR NRP1 mod inactive, PfM18AAP inh 28.4, Arrestin-AP2 inh inactive, Hep lipid drop inactive, HGIII-sPLA2 inh inactive and m5-HT2A agonist inactive.
For COc1ccc(-c2ccc(N(C)C)cc2)cc1[C@H]1[C@H]2C=CC[C@@H](C)[C@@H]2C(=O)N1Cc1ccccc1 the results were CendR NRP1 mod inactive, Arrestin-AP2 inh inactive, Hep lipid drop inactive, HGIII-sPLA2 inh inactive and m5-HT2A agonist inactive.
Screening N#CCC[C@@H]1CC[C@]2(CCCN(C(=O)c3ccccc3)C2)O1 returned HGIII-sPLA2 inh inactive.
`Cc1[nH]nc(N=CC2=C(O)CC(C)(C)CC2=O)c1-c1ccccc1` gave CendR NRP1 mod 19!, PfM18AAP inh inactive, Arrestin-AP2 inh inactive, Hep lipid drop inactive, HGIII-sPLA2 inh inactive and m5-HT2A agonist inactive.
COCCn1c(-c2ccccc2)nc(=S)c2c1CC(C)(C)OC2 was read as CendR NRP1 mod inactive, PfM18AAP inh inactive, Arrestin-AP2 inh inactive, Hep lipid drop inactive, HGIII-sPLA2 inh inactive and m5-HT2A agonist inactive.
`COC(=O)C1=C(C)N(Cc2ccc(C(F)(F)F)cc2)C(=NCc2ccc(C(F)(F)F)cc2)NC1c1ccccc1C(F)(F)F` (stereo not drawn) gave HGIII-sPLA2 inh inactive.
For COC(=O)[C@H](CC(C)C)NS(=O)(=O)N(Cc1ccccc1)[C@@H](CC(C)C)C(=O)OC the results were CendR NRP1 mod 28, Arrestin-AP2 inh inactive, HGIII-sPLA2 inh inactive and m5-HT2A agonist inactive.
Screening O=C(Nc1ccc(NC(=O)N2CCN(c3ccccc3O)CC2)cc1)N1CCN(c2ccccc2O)CC1 returned CendR NRP1 mod inactive, PfM18AAP inh 29, Arrestin-AP2 inh inactive, Hep lipid drop inactive, HGIII-sPLA2 inh inactive and m5-HT2A agonist inactive.
Screening COc1cccc(/C=N/n2c(COc3ccccc3)n[nH]c2=S)c1OC returned CendR NRP1 mod inactive, PfM18AAP inh 32, Arrestin-AP2 inh inactive, Hep lipid drop inactive, HGIII-sPLA2 inh inactive and m5-HT2A agonist inactive.
`Cc1cccc(C)c1NC(=O)C1(C)CCC(=O)N1C1CCN(Cc2ccccc2)CC1` (stereo not drawn) gave CendR NRP1 mod 21, HGIII-sPLA2 inh inactive and m5-HT2A agonist inactive.
COCCCN1C(=O)[C@H](CC(=O)NCCc2ccccc2OC)[C@]2(C(=O)OC)CCCCC=C12 was read as HGIII-sPLA2 inh inactive.
COc1ccc(C2=Nn3c(nnc3-c3ccccc3)SC2)cc1OC was read as CendR NRP1 mod inactive, PfM18AAP inh inactive, Arrestin-AP2 inh inactive, Hep lipid drop inactive, HGIII-sPLA2 inh inactive and m5-HT2A agonist inactive.
